Results as given in PMC12409571 (ACS Omega, 2025).

Assays:
human TRPV1 = human TRPV1 (Homo sapiens, UniProt Q8NER1); assay: Compound selectivity fluorescence-based Ca2+ assay, capsaicin-stimulated TRPV1; type: cell-based; settings: 10 μM capsaicin; PHL-B 0.1-10 μM; capsazepine 1 μM
TRPA1 channels = settings: read-out: EC50 (activation of TRPA1 channels); cited from earlier work
human TRPA1 [1] = molecular target: T1, human TRPA1 (Homo sapiens, UniProt O75762); assay: Whole-cell patch clamp of TRPA1 currents in HEK293T cells; type: cell-based
T1 sequence (O75762 whole entry): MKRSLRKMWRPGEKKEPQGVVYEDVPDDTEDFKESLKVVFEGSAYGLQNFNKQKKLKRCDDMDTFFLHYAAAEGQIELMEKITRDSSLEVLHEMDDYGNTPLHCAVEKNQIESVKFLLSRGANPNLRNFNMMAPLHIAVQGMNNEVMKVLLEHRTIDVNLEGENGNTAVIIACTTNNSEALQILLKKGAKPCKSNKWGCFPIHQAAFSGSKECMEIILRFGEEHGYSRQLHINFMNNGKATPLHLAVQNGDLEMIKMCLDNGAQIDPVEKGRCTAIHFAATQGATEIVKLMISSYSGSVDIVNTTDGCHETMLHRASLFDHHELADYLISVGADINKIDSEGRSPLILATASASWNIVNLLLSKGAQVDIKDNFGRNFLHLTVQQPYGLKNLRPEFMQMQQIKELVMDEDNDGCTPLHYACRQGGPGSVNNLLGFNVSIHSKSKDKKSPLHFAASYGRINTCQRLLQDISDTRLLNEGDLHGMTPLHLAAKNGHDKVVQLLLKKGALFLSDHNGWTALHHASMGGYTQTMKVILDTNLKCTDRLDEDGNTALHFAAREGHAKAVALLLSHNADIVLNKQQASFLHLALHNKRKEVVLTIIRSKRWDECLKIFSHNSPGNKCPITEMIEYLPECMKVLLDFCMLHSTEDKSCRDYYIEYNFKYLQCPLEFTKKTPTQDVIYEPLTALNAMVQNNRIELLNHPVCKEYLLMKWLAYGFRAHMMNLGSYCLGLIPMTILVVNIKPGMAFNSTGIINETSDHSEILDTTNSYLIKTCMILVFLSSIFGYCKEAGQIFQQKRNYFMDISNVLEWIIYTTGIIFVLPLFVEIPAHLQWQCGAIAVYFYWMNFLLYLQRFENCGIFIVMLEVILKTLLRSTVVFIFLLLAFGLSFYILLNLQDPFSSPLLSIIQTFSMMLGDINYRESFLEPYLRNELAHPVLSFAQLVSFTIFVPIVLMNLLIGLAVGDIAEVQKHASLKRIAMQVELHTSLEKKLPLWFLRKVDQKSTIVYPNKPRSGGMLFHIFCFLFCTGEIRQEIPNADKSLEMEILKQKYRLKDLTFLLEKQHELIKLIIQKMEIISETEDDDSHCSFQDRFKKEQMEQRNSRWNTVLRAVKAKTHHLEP

human TRPA1 [2] = molecular target: T1, human TRPA1; assay: Cell-attached single-channel recordings of TRPA1 in HEK293T cells; type: cell-based; settings: −60 mV; 100 μM AITC alone, or with 5 μM PHL-B
rat TRPM8 = rat TRPM8 (Rattus norvegicus, UniProt Q8R455); assay: Compound selectivity fluorescence-based Ca2+ assay, menthol-stimulated TRPM8; type: cell-based; settings: 30 μM menthol; PHL-B different concentrations; sesamin 20 μM
Sequence of rat TRPM8 (Q8R455 whole entry): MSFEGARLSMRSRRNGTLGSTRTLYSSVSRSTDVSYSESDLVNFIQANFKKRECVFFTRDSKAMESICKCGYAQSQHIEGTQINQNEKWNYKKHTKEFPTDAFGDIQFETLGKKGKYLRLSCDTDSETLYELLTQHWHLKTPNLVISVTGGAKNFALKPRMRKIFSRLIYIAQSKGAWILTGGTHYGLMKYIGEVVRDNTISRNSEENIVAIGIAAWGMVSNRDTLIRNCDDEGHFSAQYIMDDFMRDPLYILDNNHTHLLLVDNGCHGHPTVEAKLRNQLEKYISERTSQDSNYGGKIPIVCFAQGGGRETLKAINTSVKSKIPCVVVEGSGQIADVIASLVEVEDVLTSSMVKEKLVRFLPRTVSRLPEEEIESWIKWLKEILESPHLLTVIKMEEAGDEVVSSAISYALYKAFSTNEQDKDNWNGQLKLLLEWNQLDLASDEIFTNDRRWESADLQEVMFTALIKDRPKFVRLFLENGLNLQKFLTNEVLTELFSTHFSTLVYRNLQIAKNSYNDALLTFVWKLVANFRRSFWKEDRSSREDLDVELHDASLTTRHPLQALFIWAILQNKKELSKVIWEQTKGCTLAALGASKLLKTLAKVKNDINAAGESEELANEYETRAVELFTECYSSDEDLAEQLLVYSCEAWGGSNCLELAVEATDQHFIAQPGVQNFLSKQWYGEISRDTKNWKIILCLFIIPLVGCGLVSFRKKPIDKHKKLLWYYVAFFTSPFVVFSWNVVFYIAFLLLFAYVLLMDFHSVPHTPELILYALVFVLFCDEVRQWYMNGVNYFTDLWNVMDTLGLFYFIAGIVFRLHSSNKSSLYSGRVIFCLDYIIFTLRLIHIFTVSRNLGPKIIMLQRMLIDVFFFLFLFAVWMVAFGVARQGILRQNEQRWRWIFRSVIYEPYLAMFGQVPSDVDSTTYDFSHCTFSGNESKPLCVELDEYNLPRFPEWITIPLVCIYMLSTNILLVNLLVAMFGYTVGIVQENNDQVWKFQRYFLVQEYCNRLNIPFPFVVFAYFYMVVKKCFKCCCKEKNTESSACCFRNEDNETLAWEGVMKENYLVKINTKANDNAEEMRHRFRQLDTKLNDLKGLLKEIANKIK
In short: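 HEK293T cells were cotransfected with rat TRPM8 and GCaMP6s and assayed after 48 h with GCaMP6s fluorescence. Channels were activated with 30 μM menthol; 20 μM sesamin served as the reference inhibitor. Read-out F/F0; N = 3–5 independent experiments.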

[3] = 100 μM AITC alone, or 100 μM AITC + 5 μM PHL-B, voltage ramp

Sequence of human TRPV1 (Q8NER1 whole entry): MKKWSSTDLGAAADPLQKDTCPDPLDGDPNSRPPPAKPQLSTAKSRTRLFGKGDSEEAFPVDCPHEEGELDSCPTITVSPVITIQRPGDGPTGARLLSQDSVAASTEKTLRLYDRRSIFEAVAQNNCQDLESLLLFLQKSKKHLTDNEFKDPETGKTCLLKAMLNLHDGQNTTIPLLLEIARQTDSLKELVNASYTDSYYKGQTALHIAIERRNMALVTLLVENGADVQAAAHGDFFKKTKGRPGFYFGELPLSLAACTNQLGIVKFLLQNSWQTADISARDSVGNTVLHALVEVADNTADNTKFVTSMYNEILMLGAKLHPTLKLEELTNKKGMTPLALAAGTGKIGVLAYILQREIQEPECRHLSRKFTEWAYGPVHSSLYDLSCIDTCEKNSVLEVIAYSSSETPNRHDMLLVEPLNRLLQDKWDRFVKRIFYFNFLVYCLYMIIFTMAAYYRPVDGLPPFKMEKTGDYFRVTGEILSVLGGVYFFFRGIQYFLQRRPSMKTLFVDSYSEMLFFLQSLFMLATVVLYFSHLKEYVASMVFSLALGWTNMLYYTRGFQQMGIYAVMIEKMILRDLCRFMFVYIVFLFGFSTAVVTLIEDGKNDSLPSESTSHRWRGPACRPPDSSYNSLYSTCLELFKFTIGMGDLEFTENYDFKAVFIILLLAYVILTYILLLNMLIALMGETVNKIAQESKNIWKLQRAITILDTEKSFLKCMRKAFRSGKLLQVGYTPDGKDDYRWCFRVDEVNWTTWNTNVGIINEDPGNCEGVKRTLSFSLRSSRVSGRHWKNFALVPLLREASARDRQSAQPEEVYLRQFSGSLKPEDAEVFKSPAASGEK

Oc1cc2c(cc1O)CN(C(=S)NCCc1ccc(Cl)cc1)CCC2 [Capsazepine, capsazepine]
effect on capsaicin-induced normalized fluorescence (TRPV1) (human TRPV1): fully abolished

CC(C)c1cc2c(c(O)c1O)[C@@]13CCCC(C)(C)[C@@H]1C[C@@H]2OC3=O [carnosol]
EC50 (TRPA1 channels): ~12 µM

C=CCN=C=S [AITC, allyl isothiocyanate]
current density at +50 mV (human TRPA1 [1]; [3]): 30.5 ± 2.9 pA/pF
current density at −100 mV (human TRPA1 [1]; [3]): −91.73 ± 11.47 pA/pF
τoff (time course of recovery) (human TRPA1 [1]; −60 mV, 100 μM AITC, or 100 μM AITC + 5 μM PHL-B): 28.6 ± 3.4 ms
fold increase of channel open probability (PO) over basal (human TRPA1 [2]): approximately 150 fold

c1cc2c(cc1[C@H]1OC[C@H]3[C@@H]1CO[C@@H]3c1ccc3c(c1)OCO3)OCO2 [sesamin]
effect on menthol-induced Ca2+ influx (TRPM8) (rat TRPM8): practically inhibited all
